# In ChEMBL document CHEMBL4513216, “Probing the Open Global Health Chemical Diversity Library for Multistage-Active Starting Points for Next-Generation Antimalarials” (ACS Infect Dis, 2020):
# Experiment: Toxicity liver stage against HepG2, at 10uM
# Format: cell-based
# Parameters: test concentration 10 uM, cell line HepG2-A16-CD81EGFP
# Conditions: human, HepG2-A16-CD81EGFP cells; read-out: INHIBITION
# Procedure, shortened: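 Uninfected HepG2-A16-CD81EGFP cells, 3 × 10^3 per well, 1536-well, plated on prespotted compound at 10 μM final, parasite-free screening media added to match infected plates; puromycin 10 μM positive, DMSO 0.5% negative; run in parallel with 48 h PbLuc assay at 37 °C, 5% CO2; viability by CellTiter-Glo luminescence, normalized to controls.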
row,Structure (SMILES),cytotoxicity at 10 µM
1,CSc1ccc(C(=O)N2C[C@@H]3CC[C@H]2CN(Cc2cccnc2)C3)cc1,-7.38%
2,CNc1ncc(CN(C)c2ncnc3onc(C)c23)cn1,-16.8%
3,Cc1cc2ccccc2n1CC(=O)NC(C)C(=O)N1CCOCC1 (configuration not stated),3.57%
4,Cc1ccc2nnc(C(=O)NCC3CCCC3)nc2c1,6.47%
5,O=C(C1CC(c2ccccc2)=NO1)N1CCc2ccccc21 (configuration not stated),-0.643%
6,Cn1cccc1C(=O)N1CCO[C@@H]2CN(Cc3nccs3)C[C@@H]2C1,-103%
7,CCN1CCCN(c2ncccc2C(=O)N2CCCCC2)CC1,-5.1%
8,Cc1nc(C)n(CC2CCCN(CC(=O)N3CCCC3)C2)n1 (configuration not stated),-8.31%
9,COCCN1Cc2ccccc2C2(CCN(C(=O)c3ccco3)CC2)C1,5.85%
10,Cc1cccc2sc(NC(=O)CN3CCC(C)CC3)nc12,2.89%
11,Cc1cc(NCc2noc(C(C)C)n2)nc(-c2ccccc2)n1,11%
12,Cn1cc(CN2CCCC23CCN(S(C)(=O)=O)CC3)cn1,-82.1%
13,O=C(CSCCN1CCOCC1)N1CCCCCC1,10.4%
14,Cc1ccc(S(=O)(=O)NCc2cnn(C)c2)c(F)c1,-13%
15,COCCN(C)C(=O)Nc1ccc(C(=O)NCCC(=O)OC)cc1,7.2%
16,COc1ccccc1CNC(=O)N1CCCC(c2nncn2C)C1 (configuration not stated),-6.51%
17,CCCc1nnc(N2CC[C@](C)(O)[C@H](C)C2)s1,-10.4%
18,O=C(Cc1cccc(F)c1)NCCNCc1ccc2c(c1)CCO2,-12.5%
19,Cc1ccc(N2CCCC(NCc3ccccn3)C2)nn1 (configuration not stated),0.301%
20,CN(Cc1nc(C2CC2)no1)C1CCS(=O)(=O)C1 (configuration not stated),13.2%
21,Cn1nccc1CCC(=O)N1CCOC(c2cnccn2)C1 (configuration not stated),-25.9%
22,Cc1ccc(CNC(CCO)C2CCCCC2)nc1 (configuration not stated),-37.4%
23,O=C(c1ccc(S(=O)(=O)N2CCSCC2)cc1)N1CCC(O)C1 (configuration not stated),4.91%

row,Structure (SMILES),cytotoxicity at 10 µM
1,CCS(=O)(=O)CC(=O)NC(c1ccccc1)C1CCCCC1 (configuration not stated),-4.01%
2,OC(COCc1ccccc1)CN1CC(n2cccn2)C1 (configuration not stated),1.95%
3,COCCCNC(=O)CN(C)C(C)c1nc(C(C)C)no1 (configuration not stated),8.24%
4,CSCC(=O)N(Cc1ccccn1)Cc1ccccc1C,7.79%
5,Cc1cnn(CC2CN(Cc3nnc(C(C)C)o3)CCO2)c1 (configuration not stated),-2.55%
6,Cc1ccc(C(CNCc2cccn2C)N2CCOCC2)s1 (configuration not stated),14.9%
7,Cc1cnn(CC(C)NCc2ccc(OCc3cscn3)cc2)c1 (configuration not stated),-9.35%
8,Nc1nonc1C(=O)N1Cc2ccccc2OC2(CCOCC2)C1,-29.5%
9,CC(C)c1nnc2n1CC(CNCc1cccnc1)CC2 (configuration not stated),6.59%
10,CN(Cc1cc(Br)cn1C)C(=O)c1ccon1,-3.33%
11,Cc1ccc(C(=O)N2CCN(CC(C)O)CC2)cc1S(C)(=O)=O (configuration not stated),-2.96%
12,O=C(O)c1cccc(N2C[C@H](NC(=O)C3CCOCC3)[C@@H](C3CC3)C2)n1,-4.31%
13,CCN(CC)CCCC(C)NC(=O)c1ccccc1-n1cccn1 (configuration not stated),15.9%
14,Cc1cc(C(=O)NCc2ccccn2)no1,-9.95%
15,COCCN1C[C@@H](C)[C@@]2(COCCN(C(=O)Cc3ccccc3)C2)C1,-12.4%
16,CCNc1ncc(C(=O)N(C)Cc2nc3ccccc3n2C)cn1,6.09%
17,CN1CCC(N(Cc2ccncc2)C(=O)COCC2CCCCO2)CC1 (configuration not stated),-150%
18,CC(=O)N1CCN(C(=O)Nc2ccccc2Cl)[C@H]2CS(=O)(=O)C[C@H]21,-0.166%
19,c1ccc(-c2nnn3c2COC(CNCc2ccccn2)C3)cc1 (configuration not stated),0.595%
20,Cc1cccc(C(=O)N2C[C@@H](C)[C@@]3(CCN(c4ccsc4)C3=O)C2)n1,-78.9%
21,O=C(C1CC1)N1C[C@@H](F)[C@@H](OCc2nc3ccccc3o2)C1,-1.94%
22,Fc1ccc(N2CCCN(Cc3ccc(-c4cc[nH]n4)o3)CC2)cc1,0.898%
23,OC(CN1CCC(c2ccn[nH]2)CC1)c1ccccc1F (configuration not stated),-25.5%

row,Structure (SMILES),cytotoxicity at 10 µM
1,C=C(C)CNC(=O)C1CCCN(C2CCN(C(C)C)CC2)C1 (configuration not stated),-0.454%
2,CC(CCSc1ccccc1)N1CCN(C(=O)c2cccs2)CC1 (configuration not stated),25.5%
3,Cc1nc(CN2CCC(NS(C)(=O)=O)CC2)co1,-12.4%
4,CC(C)Oc1ncccc1CNC(=O)N1CCCC1c1ccsc1 (configuration not stated),-8.25%
5,CC(=O)N1CCc2nc(C3CCN(C(=O)c4ccccc4)C3)ncc2C1 (configuration not stated),-4.76%
6,CC(=O)Nc1nc(C2CCN(CC(N)=O)CC2)cs1,-2.76%
7,CCc1ccc(C(NCC(N)=O)C(C)(C)C)o1 (configuration not stated),-7.21%
8,O=C(NCCN1CCCCC1)c1cccc(Cl)c1Cl,6.04%
9,O=C(c1cnc[nH]1)N1CCC(Oc2cccnc2)CC1,6.87%
10,Cc1ncsc1CN(C)Cc1cc2c(cc1OC(F)F)OCO2,6.22%
11,CC1=Nc2c(c(=O)[nH]n2C(C)C)C(c2ccc3c(c2)OCCO3)S1 (configuration not stated),-1.01%
12,Cc1csc(CN2CC(CO)Oc3ccccc32)n1 (configuration not stated),6.62%
13,c1ccc(N2CC[C@@H]3CN(Cc4ccncc4)CCO[C@@H]3C2)cc1,9.49%
14,Cc1nc(-c2nc(C(=O)N3CCOCC3)c3ccccn23)cn1C(C)C,1.53%
15,CC(=O)Nc1ccc(-c2ccccc2NC(=O)CN)cc1,2.83%
16,COc1cccc(S(=O)(=O)NC(=O)CC2CCCO2)c1 (configuration not stated),7.53%
17,CNc1nc(N2CCC3(CCCNC3=O)C2)nc2c1CCC2 (configuration not stated),-4.95%
18,CNC(=O)c1cc2c(nc1NCC1CC1)CCNCC2,-0.966%
19,CCOC1CCCN(C(=O)c2nn(-c3ccccc3F)cc2O)C1 (configuration not stated),-4.62%
20,Cc1c(S(=O)(=O)N2CCCC2c2nnc(-c3ccsc3)o2)cnn1C (configuration not stated),3.04%
21,COc1nn(C)c2c1CCCN(S(=O)(=O)c1cccc(C)c1)C2,-133%
22,COc1ccc2cc(CNCc3c(C)nn(C)c3N(C)C)ccc2c1,-20.4%
23,Fc1ccc(CN2CCCC2c2cncc(-n3ccnc3)n2)cc1 (configuration not stated),5.82%

row,Structure (SMILES),cytotoxicity at 10 µM
1,Cc1cnc(NC(=O)NCCOc2ncccc2Cl)s1,6.62%
2,CCOc1ccc(N(CCC#N)C(=O)c2ccc(OC)nc2)cc1,2.52%
3,Cc1csc(CN2CC[C@H]3C[C@@H](c4nnc(C)[nH]4)O[C@@H]3C2)n1,1.56%
4,O=c1[nH]c2ccc(S(=O)(=O)N(CCO)Cc3ccncc3)cc2[nH]1,1.07%
5,CCc1noc(C)c1C(=O)N1CCCC(n2nc(C)nc2C)C1 (configuration not stated),-7.01%
6,CCC(C)(C)NC(=O)Cn1cc(C(N)=O)c(-c2ccccc2)n1,-6.84%
7,Cc1[nH]ccc1C(=O)N1CCC2(CC1)c1nc[nH]c1CCN2CC(C)C,7.31%
8,CN1CCN(CC[C@@H]2CC[C@H](O)[C@@H](C(=O)Nc3ccccc3)O2)CC1,-7.1%
9,CC(C)C(=O)N1CCN(S(=O)(=O)C2CC2)CC2(CC(=O)N(C)C2)C1 (configuration not stated),8.4%
10,CO[C@@H]1CN(c2ccccc2)S(=O)(=O)[C@@]12CCN(C(C)=O)C2,6.07%
11,CC(C)(C)n1cc(NCc2cscn2)cn1,-6.08%
12,COCC(C)N(C)C(=O)c1ccc2nncn2c1 (configuration not stated),-1.37%
13,Cn1cc(S(=O)(=O)NCc2ccc(F)cc2)cn1,1.25%
14,COCC(=O)Nc1ccc(Sc2nncn2C)c(Cl)c1,-5.48%
15,Cc1ccc(-c2nc(CN3CCOC(Cn4cccn4)C3)co2)cc1 (configuration not stated),-5.3%
16,Cc1nn2c(N3CCC(C#N)CC3)cc(-c3ccccc3)nc2c1C,-8.6%
17,CC(CC(=O)N1CCCS1(=O)=O)c1ccccc1C(F)(F)F (configuration not stated),8.92%
18,Cc1ncc2c(n1)CCCC2NC(=O)c1ccncc1 (configuration not stated),-19.4%
19,O=C(NCCC1=CCCCC1)NC1CCCc2c1cnn2CCO (configuration not stated),-6.95%
20,Cc1csc(N2CCN(C(=O)C(C)n3cncn3)CC2)n1 (configuration not stated),0.652%
21,Cc1n[nH]c(C)c1CCN(C)c1ccc(-c2nc(C3CC3)no2)cn1,2.08%
22,Cc1ccc(CC(NC(=O)CCS(C)(=O)=O)c2ccccn2)cc1 (configuration not stated),-11%
23,C[C@@H]1CN(C(=O)CCN2CCCC2)CC[C@@]1(O)C1CCOCC1,-5.15%

row,Structure (SMILES),cytotoxicity at 10 µM
1,COc1cc(Cl)cc(C(=O)N2CCC3(CC2)CNC(=O)C3)c1,-18.1%
2,Cc1cc(N2CCc3cnc(C)nc3C2)n2nc(C(F)(F)F)nc2n1,0.769%
3,CNc1cc(C2CCCN2C(=O)CCc2cnn(C)c2C)ccn1 (configuration not stated),5.98%
4,COc1ccccc1OC1CCN(C(=O)CCCn2ccnc2)CC1,-183%
5,Cc1cc(N2CCCN(c3ccnc(C)c3)CC2)ccn1,-0.943%
6,CC(NC(=O)c1cccc(CN2CCN(C)CC2)c1)c1nccs1 (configuration not stated),-4.28%
7,Cc1noc(C)c1CCCNC(=O)C1CCN(C(=O)C2CC2)CC1,1.23%
8,Cc1nn(C)c(C)c1C1CCCN1C(=O)CCCc1ccccn1 (configuration not stated),2.43%
9,CCCN1C[C@@H]2CC[C@H]1CN(Cc1ccc(-n3cccn3)cc1)C2,5.05%
10,CCOCCN(CCOCC)c1nc(C)nc2sccc12,-126%
11,CCS(=O)(=O)N1CC[C@@H]2[C@H](CC1)N(Cc1cccnc1)CCS2(=O)=O,-3.12%
12,CC(C)C1CCCN1C(=O)Nc1ccc(=O)n(C)c1 (configuration not stated),0.581%
13,COc1ccc(C(=O)N2CC[C@](C)(O)[C@H](C)C2)cc1N1CCOCC1,14.9%
14,CCc1nc(CN2CCN(C(=O)C3CCCCC3)CC2)cs1,3.64%
15,O=C(CCNc1ncccn1)N1CCC(Nc2cccnn2)CC1,-12.9%
16,O=C(NC1CCN(c2ccc(-c3ccccc3F)nn2)C1)c1ccc[nH]1 (configuration not stated),7.4%
17,CNC(=O)CN1CCOCC12CCN(Cc1ccncc1)CC2,3.07%
18,CCn1ncnc1C(C)Nc1cc(C2CCNCC2)nc(C)n1 (configuration not stated),-6.77%
19,O=C1NCCN1C1CCN(CCc2cccs2)CC1,-1.32%
20,Fc1ccccc1OCCc1cc(C2CCNC2)n[nH]1 (configuration not stated),-26.8%
